Active and inactive are the calls of the source. No cut-off for these calls is given here.
Experiments:
[1] = Cytotoxicity against human BE(2)-C cells assessed as cell proliferation at 6.25 uM incubated overnight by XTT assay relative to control; assay type: cell-based; settings: read-out: Activity
dengue virus type 2 [2] = test: Antiviral activity against eGFP-fused Dengue virus 2 infected in human BE(2)-C cells assessed as viral infection level by measuring intensity of eGFP emission from infected cells at 3.13 uM incubated for 24 hrs relative to control; assay type: functional
Summary of the method: (§1)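 BE(2)C cells, in RPMI 1640 with 10% FBS, were infected with DENV-2-eGFP reporter virus (MOI 1) for 24 h with or without compound, using DMSO as solvent control. Cells were fixed in 4% paraformaldehyde and stained with Hoechst, then imaged by high-content analysis. eGFP intensity per cell number is given as % of solvent control. Values are means of 3 experiments.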

dengue virus type 2 [3] = test: Antiviral activity against eGFP-fused Dengue virus 2 infected in human BE(2)-C cells assessed as viral infection level by measuring intensity of eGFP emission from infected cells at 1.56 uM incubated for 24 hrs relative to control; assay type: functional; summary of the method: as §1
[4] = target: Calcium/calmodulin-dependent protein kinase type II subunit alpha (Homo sapiens, UniProt Q9UQM7); test: Inhibition of human CaMKIIalpha using calmodulin and syntide-2 incubated for 15 mins by ELISA
Chain of Calcium/calmodulin-dependent protein kinase type II subunit alpha (Q9UQM7 whole entry): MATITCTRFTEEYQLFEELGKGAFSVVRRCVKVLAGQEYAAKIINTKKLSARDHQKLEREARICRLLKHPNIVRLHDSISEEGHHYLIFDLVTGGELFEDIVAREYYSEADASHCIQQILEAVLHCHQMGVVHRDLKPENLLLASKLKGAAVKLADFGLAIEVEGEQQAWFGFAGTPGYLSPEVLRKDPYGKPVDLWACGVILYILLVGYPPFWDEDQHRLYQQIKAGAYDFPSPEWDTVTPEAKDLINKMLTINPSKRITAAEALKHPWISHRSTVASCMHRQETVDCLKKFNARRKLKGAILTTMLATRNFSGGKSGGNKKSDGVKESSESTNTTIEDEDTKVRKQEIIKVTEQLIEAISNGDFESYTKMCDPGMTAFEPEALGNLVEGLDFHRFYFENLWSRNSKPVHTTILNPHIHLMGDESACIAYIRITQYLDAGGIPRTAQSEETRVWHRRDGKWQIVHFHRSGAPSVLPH

Compound | viability at 6.25 µM [1] [%] | Activity (dengue virus type 2 [2]) [%] | Activity (dengue virus type 2 [3]) [%] | inhibition [4] | IC50 [4] [µM]
COc1ccc(S(=O)(=O)N(C)CCCC(=O)c2ccc(F)cc2)cc1 | 106 | 100.9 | 100 | – | –
Cc1ccc(S(=O)(=O)N(CCCC(=O)C2CCCCCC2)c2ccccc2)cc1 | 99.5 | 76.9 | 93.9 | – | –
COc1ccc(S(=O)(=O)N(CCCC(=O)c2ccc(F)cc2)c2ccccc2)cc1 | 56.1 | 39.3 | 55.9 | – | –
COc1ccc(S(=O)(=O)N(CCCC(=O)C2C3CC4CC(C3)CC2C4)c2ccccc2)cc1 (configuration not stated) | 96.7 | 51.1 | 57.3 | – | –
COc1ccc(S(=O)(=O)N(CCCC(=O)C2CCCCC2)c2ccccc2)cc1 | 107 | 63.3 | 68.9 | – | –
O=C(CCCN(c1ccccc1)S(=O)(=O)c1ccc(Oc2ccccc2)cc1)C1CCCCCC1 | 95.5 | 73.4 | 74.7 | – | –
COc1ccc(S(=O)(=O)NCCCC(=O)c2ccc(F)cc2)cc1 | 106 | 122.6 | 110.1 | Active | –
COc1ccc(S(=O)(=O)N(CCCC(=O)C2CCCCCC2)c2ccc(C3CCCCC3)cc2)cc1 | – | 13.8 | 36.1 | – | –
O=C(CCCN(c1ccccc1)S(=O)(=O)c1ccc(OC(F)(F)F)cc1)C1CCCC1 | 92.4 | 118.2 | 102.6 | – | –
COc1ccc(S(=O)(=O)N(CCCC(O)c2ccc(F)cc2)c2ccccc2)cc1 (configuration not stated) | 76.3 | 48.5 | 59.4 | Active | –
COc1ccc(S(=O)(=O)N(CCCC(=O)C2CCCC2)c2ccccc2)cc1 | – | 25.1 | 34.6 | – | –
COc1ccc(S(=O)(=O)N(CCCC(C)=O)c2ccccc2)cc1 | 106 | 100.8 | 92.8 | – | –
COc1ccc(S(=O)(=O)N(CCCC(=O)C2CCCCCC2)c2ccc3c(c2)CCCC3)cc1 | 104 | 21.5 | 87.2 | – | –
COc1ccc(S(=O)(=O)N(CCO)c2ccccc2CN(C)C/C=C/c2ccc(Cl)cc2)cc1 | 84.3 | 14.5 | 30.5 | – | –
CN([C@@H](Cc1ccc(OS(=O)(=O)c2cccc3cnccc23)cc1)C(=O)N1CCN(c2ccccc2)CC1)S(=O)(=O)c1cccc2cnccc12 | 65.7 | 22.3 | 33.5 | – | 1.03
COc1ccc(S(=O)(=O)N(CCCC(=O)C2CCCCCC2)C2CCCCC2)cc1 | 97.5 | 65.7 | 85.7 | – | –
COc1ccc(S(=O)(=O)N(CCCC(=O)C2CCC2)c2ccccc2)cc1 | 93.9 | 33 | 42.8 | – | –

Reference: ChEMBL document CHEMBL4376891, “Benzenesulfonamide Derivatives as Calcium/Calmodulin-Dependent Protein Kinase Inhibitors and Antiviral Agents against Dengue and Zika Virus Infections” (J Med Chem, 2020)
